Experimental data as given in ChEMBL document CHEMBL4152228, “Structural-based design, synthesis, and antitumor activity of novel alloxazine analogues with potential selective kinase inhibition” (Eur J Med Chem, 2018).

Assays:
MCF7 [1] = assay: Induction of apoptosis in human MCF7 cells assessed as early apoptotic cells at 5 uM after 72 hrs by annexin V-FITC/propidium iodide staining-based flow cytometric method (reference value: 9%); type: functional
MCF7 [2] = assay: Induction of apoptosis in human MCF7 cells assessed as late apoptotic cells at 1 uM after 72 hrs by annexin V-FITC/propidium iodide staining-based flow cytometric method (reference value: 2.6%); type: functional
MCF7 [3] = assay: Induction of apoptosis in human MCF7 cells assessed as viable cells at 5 uM after 72 hrs by annexin V-FITC/propidium iodide staining-based flow cytometric method (reference value: 76%); type: functional; conditions: MCF7, 72 h, read-out: Activity
[4] = Antiproliferative activity against human WM793B cells after 72 hrs by MTT assay; type: functional, cell-based
In short: (§1)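 MTT viability assay. Cells grown in RPMI-1640 with 10% heat-inactivated FBS, L-glutamine and 1% penicillin/streptomycin, used within 20 passages. Seeded at 5×10^3 cells/well, left overnight at 37 °C, then exposed to final concentrations of 0.005–50 µM (0.1% DMSO) for up to 72 h. MTT added for 3 h, formazan dissolved in DMSO, absorbance read at 550 nm. IC50 derived relative to untreated controls.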

MCF7 [5] = assay: Induction of apoptosis in human MCF7 cells assessed as necrotic cells at 1 uM after 72 hrs by annexin V-FITC/propidium iodide staining-based flow cytometric method (reference value: 12.6%); type: functional
MCF7 [6] = assay: Induction of apoptosis in human MCF7 cells assessed as viable cells at 10 uM after 72 hrs by annexin V-FITC/propidium iodide staining-based flow cytometric method (reference value: 76%); type: functional; conditions: MCF7, 72 h, read-out: Activity
K562 = assay: Antiproliferative activity against human K562 cells after 72 hrs by MTT assay; type: functional, cell-based; conditions: K562, 72 h
A2780 = assay: Antiproliferative activity against human A2780 cells after 72 hrs by MTT assay; type: functional, cell-based; conditions: A2780, 72 h; in short: as §1
MCF7 [7] = assay: Induction of apoptosis in human MCF7 cells assessed as late apoptotic cells at 10 uM after 72 hrs by annexin V-FITC/propidium iodide staining-based flow cytometric method (reference value: 2.6%); type: functional
MCF7 [8] = assay: Induction of apoptosis in human MCF7 cells assessed as necrotic cells at 10 uM after 72 hrs by annexin V-FITC/propidium iodide staining-based flow cytometric method (reference value: 12.6%); type: functional
MCF7 [9] = assay: Induction of apoptosis in human MCF7 cells assessed as increase of early apoptotic cells at 1 to 10 uM after 72 hrs by annexin V-FITC/propidium iodide staining-based flow cytometric method relative to control; type: functional
In short: (§2)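 MCF-7 cells treated 72 h at final 1, 5, 10 µM, then annexin V-FITC/PI stained in pH 7.4 HEPES binding buffer and analysed by flow cytometry. Early or late apoptotic cell fraction expressed as percent change versus vehicle control: (sample − control)/control × 100. Triplicates.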

MCF7 [10] = assay: Induction of apoptosis in human MCF7 cells assessed as increase of early apoptotic cells after 72 hrs by annexin V-FITC/propidium iodide staining-based flow cytometric method; type: functional, cell-based; in short: as §2
HCT-116 = assay: Antiproliferative activity against human HCT116 cells after 72 hrs by MTT assay; type: functional, cell-based; conditions: HCT-116, 72 h; in short: as §1
MCF7 [11] = assay: Induction of apoptosis in human MCF7 cells assessed as late apoptotic cells at 5 uM after 72 hrs by annexin V-FITC/propidium iodide staining-based flow cytometric method (reference value: 2.6%); type: functional
MCF7 [12] = assay: Induction of apoptosis in human MCF7 cells assessed as early apoptotic cells at 1 uM after 72 hrs by annexin V-FITC/propidium iodide staining-based flow cytometric method (reference value: 9%); type: functional
MCF7 [13] = assay: Induction of apoptosis in human MCF7 cells assessed as early apoptotic cells at 10 uM after 72 hrs by annexin V-FITC/propidium iodide staining-based flow cytometric method (reference value: 9%); type: functional
MCF7 [14] = assay: Induction of apoptosis in human MCF7 cells assessed as necrotic cells at 5 uM after 72 hrs by annexin V-FITC/propidium iodide staining-based flow cytometric method (reference value: 12.6%); type: functional
MCF7 [15] = assay: Antiproliferative activity against human MCF7 cells after 72 hrs by MTT assay; type: functional, cell-based; conditions: MCF7, 72 h; in short: as §1
MCF7 [16] = assay: Induction of apoptosis in human MCF7 cells assessed as viable cells at 1 uM after 72 hrs by annexin V-FITC/propidium iodide staining-based flow cytometric method (reference value: 76%); type: functional; conditions: MCF7, 72 h, read-out: Activity
[17] = molecular target: Calcium/calmodulin-dependent protein kinase type 1 (Homo sapiens) (UniProt Q14012); assay: Inhibition of CAMK1 (unknown origin) at 10 uM by [33P]-ATP radiometric assay
In short: (§3)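 Radiometric kinase profiling: purified recombinant kinase (~10–50 nM final) with substrate, assay buffer and compound at 10 µM (control 10% DMSO). Started with 33P-ATP (50 µM stock, 0.8 µCi), run 30 min at ambient temperature, then spotted onto P81 phosphocellulose and washed in 1% phosphoric acid. Scintillation counted, no-substrate blank subtracted, single measurement, result given as % change versus control.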

[18] = molecular target: Casein kinase I isoform alpha (Homo sapiens) (UniProt P48729); assay: Inhibition of CK1alpha1 (unknown origin) at 10 uM by [33P]-ATP radiometric assay; in short: as §3
[19] = molecular target: Mitogen-activated protein kinase 3 (Homo sapiens) (UniProt P27361); assay: Inhibition of ERK1 (unknown origin) at 10 uM by [33P]-ATP radiometric assay; in short: as §3
[20] = molecular target: Fibroblast growth factor receptor 1 (Homo sapiens) (UniProt P11362); assay: Inhibition of FGFR1 (unknown origin) at 10 uM by [33P]-ATP radiometric assay; in short: as §3
[21] = molecular target: Hepatocyte growth factor receptor (Homo sapiens) (UniProt P08581); assay: Inhibition of MET (unknown origin) at 10 uM by [33P]-ATP radiometric assay; in short: as §3
[22] = molecular target: Epidermal growth factor receptor (Homo sapiens) (UniProt P00533); assay: Inhibition of EGFR (unknown origin) at 10 uM by [33P]-ATP radiometric assay; in short: as §3
[23] = molecular target: Calcium/calmodulin-dependent protein kinase type II subunit alpha (Homo sapiens) (UniProt Q9UQM7); assay: Inhibition of CAMK2-alpha (unknown origin) at 10 uM by [33P]-ATP radiometric assay; in short: as §3
[24] = molecular target: Activin receptor type-2A (Homo sapiens) (UniProt P27037); assay: Inhibition of ACVR2A (unknown origin) at 10 uM by [33P]-ATP radiometric assay; in short: as §3
[25] = molecular target: Protein kinase C beta type (Homo sapiens) (UniProt P05771); assay: Inhibition of PCK-beta2 (unknown origin) at 10 uM by [33P]-ATP radiometric assay; in short: as §3
[26] = molecular target: Cyclin-dependent kinase 16 (Homo sapiens) (UniProt Q00536); assay: Inhibition of CDK16 (unknown origin) at 10 uM by [33P]-ATP radiometric assay; in short: as §3
[27] = molecular target: Vascular endothelial growth factor receptor 1 (Homo sapiens) (UniProt P17948); assay: Inhibition of FLT1 (unknown origin) at 10 uM by [33P]-ATP radiometric assay; in short: as §3
[28] = molecular target: Receptor tyrosine-protein kinase erbB-2 (Homo sapiens) (UniProt P04626); assay: Inhibition of HER2 (unknown origin) at 10 uM by [33P]-ATP radiometric assay; in short: as §3
[29] = molecular target: Mast/stem cell growth factor receptor Kit (Homo sapiens) (UniProt P10721); assay: Inhibition of c-KIT (unknown origin) at 10 uM by [33P]-ATP radiometric assay
In short: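 Radiometric kinase profiling: purified recombinant kinase (~10–50 nM final) with substrate, assay buffer and compound at 10 µM (control 10% DMSO). Started with 33P-ATP (50 µM stock, 0.8 µCi), run 30 min at ambient temperature, then spotted onto P81 phosphocellulose and washed in 1% phosphoric acid.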

[30] = molecular target: Focal adhesion kinase 1 (Homo sapiens) (UniProt Q05397); assay: Inhibition of FAK (unknown origin) at 10 uM by [33P]-ATP radiometric assay; in short: as §3
[31] = molecular target: Mitogen-activated protein kinase 8 (Homo sapiens) (UniProt P45983); assay: Inhibition of JNK1 (unknown origin) at 10 uM by [33P]-ATP radiometric assay; in short: as §3

Calcium/calmodulin-dependent protein kinase type 1 (Homo sapiens), sequence (Q14012 whole entry, looked up): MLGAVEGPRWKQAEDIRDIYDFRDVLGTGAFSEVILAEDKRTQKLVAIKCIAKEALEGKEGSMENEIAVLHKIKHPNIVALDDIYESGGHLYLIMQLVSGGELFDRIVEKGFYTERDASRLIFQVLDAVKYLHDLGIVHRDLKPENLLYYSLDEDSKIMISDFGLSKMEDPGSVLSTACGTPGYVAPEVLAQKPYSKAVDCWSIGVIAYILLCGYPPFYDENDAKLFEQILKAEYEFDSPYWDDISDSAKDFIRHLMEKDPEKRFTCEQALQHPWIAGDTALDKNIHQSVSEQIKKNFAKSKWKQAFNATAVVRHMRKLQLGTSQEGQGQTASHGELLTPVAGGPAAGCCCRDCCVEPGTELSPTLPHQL
Protein kinase C beta type (Homo sapiens), sequence (P05771 2-671 limits assumed): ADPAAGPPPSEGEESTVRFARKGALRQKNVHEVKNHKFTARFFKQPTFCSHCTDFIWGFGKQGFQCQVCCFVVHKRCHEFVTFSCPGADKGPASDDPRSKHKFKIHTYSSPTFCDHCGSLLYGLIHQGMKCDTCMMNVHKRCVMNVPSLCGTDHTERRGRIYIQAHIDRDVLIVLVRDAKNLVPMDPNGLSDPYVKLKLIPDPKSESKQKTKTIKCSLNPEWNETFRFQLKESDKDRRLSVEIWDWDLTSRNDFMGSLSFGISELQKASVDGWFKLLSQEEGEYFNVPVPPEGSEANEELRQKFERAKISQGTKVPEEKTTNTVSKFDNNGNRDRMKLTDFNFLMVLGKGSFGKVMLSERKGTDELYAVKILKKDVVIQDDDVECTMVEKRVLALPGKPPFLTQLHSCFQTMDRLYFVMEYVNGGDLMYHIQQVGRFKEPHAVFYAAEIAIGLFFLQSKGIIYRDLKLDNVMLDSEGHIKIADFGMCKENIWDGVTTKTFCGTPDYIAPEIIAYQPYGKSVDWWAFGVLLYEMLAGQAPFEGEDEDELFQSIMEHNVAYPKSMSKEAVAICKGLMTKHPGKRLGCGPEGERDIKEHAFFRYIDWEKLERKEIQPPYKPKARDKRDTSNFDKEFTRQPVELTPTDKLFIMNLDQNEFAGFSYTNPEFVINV
Mitogen-activated protein kinase 3 (Homo sapiens), sequence (P27361 whole entry): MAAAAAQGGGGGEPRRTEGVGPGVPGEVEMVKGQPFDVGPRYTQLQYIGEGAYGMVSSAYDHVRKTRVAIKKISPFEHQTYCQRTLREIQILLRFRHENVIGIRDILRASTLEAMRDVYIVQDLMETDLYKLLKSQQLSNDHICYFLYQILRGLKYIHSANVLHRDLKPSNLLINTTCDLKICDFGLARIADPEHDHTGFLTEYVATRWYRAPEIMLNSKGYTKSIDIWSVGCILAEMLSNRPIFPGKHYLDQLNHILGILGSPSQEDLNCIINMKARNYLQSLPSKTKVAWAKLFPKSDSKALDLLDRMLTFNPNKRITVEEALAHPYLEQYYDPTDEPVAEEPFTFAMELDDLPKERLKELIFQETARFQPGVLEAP
Hepatocyte growth factor receptor (Homo sapiens), sequence (P08581 whole entry): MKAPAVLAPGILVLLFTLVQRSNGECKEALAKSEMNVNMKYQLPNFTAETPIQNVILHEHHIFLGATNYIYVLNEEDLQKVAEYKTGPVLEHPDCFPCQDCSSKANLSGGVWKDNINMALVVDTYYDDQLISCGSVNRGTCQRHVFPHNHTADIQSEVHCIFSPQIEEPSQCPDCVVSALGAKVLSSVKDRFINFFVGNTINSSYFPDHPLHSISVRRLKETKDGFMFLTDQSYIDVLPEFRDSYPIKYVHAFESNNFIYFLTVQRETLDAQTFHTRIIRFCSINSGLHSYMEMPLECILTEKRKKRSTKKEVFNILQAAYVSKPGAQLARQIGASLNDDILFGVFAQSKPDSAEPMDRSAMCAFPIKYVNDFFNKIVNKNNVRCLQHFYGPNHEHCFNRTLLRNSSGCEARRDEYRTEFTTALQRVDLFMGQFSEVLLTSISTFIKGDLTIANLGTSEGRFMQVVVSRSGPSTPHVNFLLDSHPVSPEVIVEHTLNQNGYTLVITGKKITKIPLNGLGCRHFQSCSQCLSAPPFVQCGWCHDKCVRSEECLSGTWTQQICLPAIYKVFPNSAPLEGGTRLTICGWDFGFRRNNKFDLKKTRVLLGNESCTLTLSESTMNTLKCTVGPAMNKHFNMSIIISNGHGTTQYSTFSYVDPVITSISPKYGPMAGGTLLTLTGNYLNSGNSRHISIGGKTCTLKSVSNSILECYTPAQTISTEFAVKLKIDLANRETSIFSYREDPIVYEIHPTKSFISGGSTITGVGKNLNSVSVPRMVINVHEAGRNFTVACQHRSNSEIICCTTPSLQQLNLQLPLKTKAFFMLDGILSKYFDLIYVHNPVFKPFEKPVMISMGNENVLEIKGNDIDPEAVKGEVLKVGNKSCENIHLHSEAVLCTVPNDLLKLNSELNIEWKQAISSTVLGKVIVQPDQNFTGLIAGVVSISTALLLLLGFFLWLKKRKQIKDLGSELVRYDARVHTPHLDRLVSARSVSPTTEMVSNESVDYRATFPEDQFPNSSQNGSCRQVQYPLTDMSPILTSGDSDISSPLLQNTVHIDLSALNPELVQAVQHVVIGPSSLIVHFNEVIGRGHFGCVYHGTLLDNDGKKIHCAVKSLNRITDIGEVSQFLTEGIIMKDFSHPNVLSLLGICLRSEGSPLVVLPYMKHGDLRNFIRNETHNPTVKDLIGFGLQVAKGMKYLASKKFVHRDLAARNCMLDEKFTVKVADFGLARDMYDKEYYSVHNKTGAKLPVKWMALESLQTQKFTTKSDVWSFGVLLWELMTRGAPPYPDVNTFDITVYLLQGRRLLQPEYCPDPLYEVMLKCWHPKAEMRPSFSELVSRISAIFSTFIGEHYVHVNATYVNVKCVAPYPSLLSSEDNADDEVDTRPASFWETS
Cyclin-dependent kinase 16 (Homo sapiens), sequence (Q00536 whole entry): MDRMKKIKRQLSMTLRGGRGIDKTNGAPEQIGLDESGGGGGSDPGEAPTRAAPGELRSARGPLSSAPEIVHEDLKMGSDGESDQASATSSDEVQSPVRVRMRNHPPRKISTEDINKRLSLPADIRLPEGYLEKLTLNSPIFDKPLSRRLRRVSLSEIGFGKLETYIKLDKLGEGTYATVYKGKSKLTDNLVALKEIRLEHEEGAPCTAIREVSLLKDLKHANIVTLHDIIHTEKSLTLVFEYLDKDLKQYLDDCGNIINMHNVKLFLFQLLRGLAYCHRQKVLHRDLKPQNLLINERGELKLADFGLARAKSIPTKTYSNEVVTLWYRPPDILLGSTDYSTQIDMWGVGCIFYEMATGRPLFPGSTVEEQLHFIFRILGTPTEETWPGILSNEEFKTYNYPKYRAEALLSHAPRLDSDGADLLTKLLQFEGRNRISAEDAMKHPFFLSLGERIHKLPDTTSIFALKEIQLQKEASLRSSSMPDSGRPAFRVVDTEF
Epidermal growth factor receptor (Homo sapiens), sequence (P00533 whole entry): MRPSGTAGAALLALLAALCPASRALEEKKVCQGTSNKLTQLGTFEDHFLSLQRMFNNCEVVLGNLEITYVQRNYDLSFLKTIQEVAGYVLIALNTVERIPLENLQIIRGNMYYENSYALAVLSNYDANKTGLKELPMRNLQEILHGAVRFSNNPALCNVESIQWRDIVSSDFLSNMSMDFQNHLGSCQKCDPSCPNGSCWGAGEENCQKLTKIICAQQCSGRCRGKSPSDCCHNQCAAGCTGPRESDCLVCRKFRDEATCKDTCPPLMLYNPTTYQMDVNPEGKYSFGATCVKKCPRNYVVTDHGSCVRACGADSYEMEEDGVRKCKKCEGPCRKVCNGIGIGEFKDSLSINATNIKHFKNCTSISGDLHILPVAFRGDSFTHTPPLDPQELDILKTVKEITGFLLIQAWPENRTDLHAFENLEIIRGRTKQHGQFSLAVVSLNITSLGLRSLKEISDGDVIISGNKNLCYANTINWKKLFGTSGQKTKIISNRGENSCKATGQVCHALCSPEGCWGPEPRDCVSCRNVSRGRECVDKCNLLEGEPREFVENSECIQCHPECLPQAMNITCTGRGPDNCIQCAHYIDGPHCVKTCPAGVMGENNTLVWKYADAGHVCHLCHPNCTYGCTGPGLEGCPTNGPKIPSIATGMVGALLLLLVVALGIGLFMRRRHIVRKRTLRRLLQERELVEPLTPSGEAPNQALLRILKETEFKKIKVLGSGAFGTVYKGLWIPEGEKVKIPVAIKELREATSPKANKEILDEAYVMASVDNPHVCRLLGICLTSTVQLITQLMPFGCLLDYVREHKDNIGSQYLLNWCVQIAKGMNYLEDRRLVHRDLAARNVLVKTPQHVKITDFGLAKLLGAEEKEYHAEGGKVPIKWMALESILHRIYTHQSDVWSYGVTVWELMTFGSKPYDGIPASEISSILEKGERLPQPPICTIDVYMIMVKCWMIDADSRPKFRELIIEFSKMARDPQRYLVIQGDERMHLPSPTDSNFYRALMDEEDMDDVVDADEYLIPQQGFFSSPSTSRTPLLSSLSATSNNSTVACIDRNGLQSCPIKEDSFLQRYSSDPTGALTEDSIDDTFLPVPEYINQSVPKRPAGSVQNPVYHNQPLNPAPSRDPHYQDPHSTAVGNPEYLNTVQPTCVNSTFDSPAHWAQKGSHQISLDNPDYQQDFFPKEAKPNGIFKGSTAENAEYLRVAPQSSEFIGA
Calcium/calmodulin-dependent protein kinase type II subunit alpha (Homo sapiens), sequence (Q9UQM7 whole entry): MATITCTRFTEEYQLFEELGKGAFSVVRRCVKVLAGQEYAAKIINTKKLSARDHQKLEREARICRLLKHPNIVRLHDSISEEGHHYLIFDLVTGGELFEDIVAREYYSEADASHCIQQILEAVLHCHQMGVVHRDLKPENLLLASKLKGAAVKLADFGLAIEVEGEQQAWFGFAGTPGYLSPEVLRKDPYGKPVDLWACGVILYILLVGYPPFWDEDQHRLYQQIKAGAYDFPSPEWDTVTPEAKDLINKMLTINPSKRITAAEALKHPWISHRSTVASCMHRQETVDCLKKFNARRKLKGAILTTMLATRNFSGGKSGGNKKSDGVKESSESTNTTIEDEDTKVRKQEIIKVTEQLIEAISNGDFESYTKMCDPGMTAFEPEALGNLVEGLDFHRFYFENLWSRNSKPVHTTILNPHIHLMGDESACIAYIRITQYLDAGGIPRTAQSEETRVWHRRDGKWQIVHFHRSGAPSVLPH

## COc1ccc2nc3nc(NCc4ccc(CN(C)C)cc4)[nH]c(=O)c3nc2c1
MCF7 [1]
  Activity: 17%
MCF7 [2]
  Activity: 4.8%
MCF7 [3]
  viability at 5 µM: 67.4%
[4]
  IC50: > 50 µM
MCF7 [5]
  Activity: 16.2%
MCF7 [6]
  viability at 10 µM: 60%
K562
  IC50: > 50 µM
A2780
  IC50: 0.7 µM
MCF7 [7]
  Activity: 12%
MCF7 [8]
  Activity: 5.9%
MCF7 [9]
  fold change (FC): 2
MCF7 [10]
  Activity: Dose-dependent effect
HCT-116
  IC50: 1.3 µM
MCF7 [11]
  Activity: 7.9%
MCF7 [12]
  Activity: 11.7%
MCF7 [13]
  Activity: 22.1%
MCF7 [14]
  Activity: 7.7%
MCF7 [15]
  IC50: 0.55 µM
MCF7 [16]
  viability at 1 µM: 67.3%

## Cc1ccc2nc3nc(NCc4ccc(CN5CCCCC5)cc4)[nH]c(=O)c3cc2c1
[4]
  IC50: 11 µM
K562
  IC50: 15.9 µM
A2780
  IC50: 1.52 µM
HCT-116
  IC50: 7.23 µM
MCF7 [15]
  IC50: 2.34 µM

## COc1ccc(CCN2CCC(Nc3nc4nc5ccc(OC)cc5nc4c(=O)[nH]3)CC2)cc1
[4]
  IC50: 33.1 µM
K562
  IC50: 17.3 µM
A2780
  IC50: 0.9 µM
HCT-116
  IC50: 0.93 µM
MCF7 [15]
  IC50: 0.8 µM

## COc1ccc2nc3nc(NCc4ccc(CN5CCOCC5)cc4)[nH]c(=O)c3cc2c1
[4]
  IC50: 49.1 µM
K562
  IC50: 23.2 µM
A2780
  IC50: 2.89 µM
HCT-116
  IC50: 5.22 µM
MCF7 [15]
  IC50: 3.13 µM

## Cc1ccc(NC(=O)c2ccc(CN3CCN(C)CC3)cc2)cc1Nc1nccc(-c2cccnc2)n1 [IMATINIB]
[17]
  inhibition: 10%
K562
  IC50: 3.43 µM
A2780
  IC50: 8.9 µM
[18]
  inhibition: 11%
[19]
  inhibition: -2%
[20]
  inhibition: 1%
[21]
  inhibition: 10%
[22]
  inhibition: 9%
[23]
  inhibition: 1%
[24]
  inhibition: -2%
HCT-116
  IC50: 19.7 µM
[25]
  inhibition: 10%
MCF7 [15]
  IC50: 7.12 µM
[26]
  inhibition: 10%

## COc1ccc2nc3nc(NCc4ccc(CN5CCN(C)CC5)cc4)[nH]c(=O)c3nc2c1
MCF7 [1]
  Activity: 5%
MCF7 [2]
  Activity: 3.7%
[27]
  inhibition: 12%
[28]
  inhibition: -2%
[29]
  inhibition: -9%
MCF7 [3]
  viability at 5 µM: 72.3%
[17]
  inhibition: 19%
MCF7 [5]
  Activity: 9.7%
MCF7 [6]
  viability at 10 µM: 72.2%
K562
  IC50: > 50 µM
A2780
  IC50: 0.05 µM
MCF7 [7]
  Activity: 5.4%
[18]
  inhibition: -1%
[19]
  inhibition: 7%
[20]
  inhibition: 8%
MCF7 [8]
  Activity: 16.3%
[21]
  inhibition: 2%
[22]
  inhibition: 25%
[23]
  inhibition: 8%
[24]
  inhibition: -6%
HCT-116
  IC50: 0.05 µM
MCF7 [11]
  Activity: 4.1%
[25]
  inhibition: -7%
MCF7 [12]
  Activity: 8.1%
[30]
  inhibition: -10%
MCF7 [13]
  Activity: 6.2%
MCF7 [14]
  Activity: 18.6%
MCF7 [15]
  IC50: 0.04 µM
[31]
  inhibition: -7%
[26]
  inhibition: 12%
MCF7 [16]
  viability at 1 µM: 78.4%

## COc1ccc2nc3nc(NC(C)c4ccccc4)[nH]c(=O)c3nc2c1 (centres undefined)
[4]
  IC50: > 50 µM
K562
  IC50: > 50 µM
A2780
  IC50: 4.83 µM
HCT-116
  IC50: 5.78 µM
MCF7 [15]
  IC50: 5.73 µM
